Hck Nef HTS – inhibitors of Nef-activated human Hck kinase, primary screen, biochemical, Z-Lyte FRET, 384-well, Hck-YEEI; Tyrosine-protein kinase HCK (Homo sapiens), P08631; Recombinant Hck-YEEI plus Nef, Z-Lyte FRET kinase assay; inhibition, % at 20 µM; 220,000 compounds, 0.68% hits;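 active = Hck-Nef kinase inhibition above about 50%, limit read from the data; inactive = inhibition below that limit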;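 also: 0% = DMSO with Hck plus Nef and 100% = Hck alone without Nef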
TAG inh – inhibitors of triacylglycerol accumulation, primary screen, cell-based, uHTS, fluorescence, H9c2. H9c2 cells, Nile Red lipid (TAG) fluorescence; cells loaded with 200 µM oleic acid. inhibition, % at 12.5 µM. 230,000 compounds, 0.66% hits. AID 651582, 2012;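 active = pattern-corrected inhibition of lipid staining of at least 50% with the nuclear-stain viability signal not falling by more than 50%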;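 also: 0% = DMSO wells and 100% = triacsin C control wells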
Rad51 HR inh – human RAD51 strand exchange inhibitors, primary screen, biochemical, fluorescence. hRad51 DNA strand exchange, fluorescence dequenching. AID 1385, 2008. DNA repair protein RAD51 homolog 1 (Homo sapiens), Q06609. 200,000 compounds, 0.085% hits. inhibition, % at 10 µM;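 active = inhibition above 40% at the single screening dose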;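 also: 0% = DMSO control wells and 100% = blanks with heterologous ssDNA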
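Assay system: Human Rad51 nucleoprotein filaments preassembled on unlabelled ssDNA | Reagent: Donor/quencher-labelled 47-bp dsDNA substrate | Doses: One concentration, 10 µM final | Times: 37 °C 15-min filament assembly, 30-min compound preincubation, 15-min exchange | Technique: Fluorescein emission 520 nm, excitation 485 nm | Benchmarks: Plate control and blank wells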
PKD1 inh – inhibitors of human PKD1 kinase, biochemical, fluorescence polarization; PKD1 kinase fluorescence polarization assay; inhibition, % (concentration not given with the values); 200,000 compounds, 0.056% hits; AID 797, 2007; in the data active = inhibition above about 50%
MDM2 E3 inh – MDM2-luciferase reporter signal enhancers, primary screen, MDM2 E3 ligase inhibitor project, cell-based, luminescence, 1536-well | signal enhancement, % at 5 µM | cell-based MDM2 ubiquitination luciferase reporter, 2 h; 0 = plate control, 100 = twice control, blank-subtracted | 210,000 compounds, 0.11% hits | E3 ubiquitin-protein ligase Mdm2 (Homo sapiens), Q00987;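 active = signal enhancement of 30% or more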;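 also: luminescence tracks abundance of the self-degrading MDM2-luciferase fusion protein; higher signal means inhibition of MDM2 E3 ligase activity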
Target sequence (Q00987 whole entry, looked up, the tested form may be a part): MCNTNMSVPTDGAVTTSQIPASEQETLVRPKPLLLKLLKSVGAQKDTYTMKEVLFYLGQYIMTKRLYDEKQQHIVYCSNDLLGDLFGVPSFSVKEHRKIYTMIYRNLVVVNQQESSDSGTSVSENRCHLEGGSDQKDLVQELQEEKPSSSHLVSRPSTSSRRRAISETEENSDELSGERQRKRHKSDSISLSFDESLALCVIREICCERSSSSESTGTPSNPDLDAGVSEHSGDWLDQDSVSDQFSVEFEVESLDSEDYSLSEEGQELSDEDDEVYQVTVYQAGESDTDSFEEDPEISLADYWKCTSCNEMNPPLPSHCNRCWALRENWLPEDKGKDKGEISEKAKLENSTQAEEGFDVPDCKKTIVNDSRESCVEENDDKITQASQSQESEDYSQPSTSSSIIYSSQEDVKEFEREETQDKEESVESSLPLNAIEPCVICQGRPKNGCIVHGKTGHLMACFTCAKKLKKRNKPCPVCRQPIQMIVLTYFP
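Material: Stable MDM2–luciferase fusion reporter cells | Amount: 2000 cells seeded into each well | Dosing: One concentration, 5 µM, with 0.2% DMSO | Incubation: 4 h cell settling then 2 h compound exposure, 37 °C | Measured by: Luciferase luminescence | Read-out basis: % enhancement relative to plate controls after blank subtraction | Benchmarks: Control and blank well means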
PERK inh – block of dimerizer-induced PERK translation repression, primary screen, PERK inhibitor project, CHO PERK-DD cells, SEAP luminescence, HTS; Eukaryotic translation initiation factor 2-alpha kinase 3 (Homo sapiens), Q9NZJ5; CHO PERK-DD fusion, SEAP luminescence translation reporter; inhibition, % at 5.6 µM; 220,000 compounds, 0.17% hits; AID 1416, 2008;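 active = inhibition above the mean inhibition of all tested compounds plus 3 SD, set separately per screening campaign, cut at about 2.9% in these data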;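 also: PERK kinase domain activated by AP20187 dimerizer at 100 nM; 0% = DMSO with dimerizer and 100% = rapamycin at 8.4 µM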
Numbers without * were called inactive; / = no result shown; + = active, no number. A selection: hits, their analogues and other compounds. The true share with any hit is near 1.3%.

SMILES	Hck Nef HTS	TAG inh	Rad51 HR inh	PKD1 inh	MDM2 E3 inh	PERK inh
CCS(=O)(=O)C1=NN2C(=N)/C(=C\c3ccc(SCc4ccco4)o3)C(=O)N=C2S1	63.5*	13.9	-243.9	-2.5	-1.2	0.7
N#CCc1c(C#N)c(N)nc(N2CCCC(CO)C2)c1C#N (stereo unspecified)	-5.2	-2.8	-6.5	2.2	-8.4	0.5
Cc1ccc(-c2cc(C(=O)N/N=C/c3c(C)nn(-c4ccccc4)c3C)[nH]n2)cc1	3.0	68.7*	/	-7.9	-12.3	-0.7
CCOc1ccc(NC(=O)Nc2cccn(Cc3ccccc3)c2=O)cc1	0.8	5.0	40.7*	9.2	-22.4	-1.0
O=C(Nc1ccc(Cl)cc1)c1ccc(-n2cccn2)c([N+](=O)[O-])c1	1.5	/	-7.1	6.8	38.4*	1.2
O=S(=O)(Nc1ccc(-c2nc3cccnc3s2)cc1)c1cccs1	116.0*	7.3	1.8	-2.0	-11.1	1.0
CC(C)CCN1CCN(Cc2cccn2-c2ccccn2)CC1CCO (stereo unspecified)	2.6	/	/	4.7	9.2	-0.3
CCNC(=O)C1(C)CCCN(Cc2ccc3ccccc3c2Br)C1 (stereo unspecified)	/	-13.0	/	/	/	/
Cn1c(SCC(=O)Nc2ccccc2O)nnc1-c1ccco1	/	0.3	/	/	/	/
CCCCCCOc1ccc(-c2ccc(C#N)cn2)cc1	0.4	-11.6	-7.4	-8.4	-0.8	3.1*
N#Cc1ccc(C23CC4(C2)[C@H](CN(Cc2cccnc2)[C@@H]4c2ccccc2)C3c2ccccc2)cc1 (stereo partly specified)	19.6	25.4	1.5	/	6.4	/
CCOc1cc(C2NC(=S)NC(C)=C2C(=O)Nc2ccc(OC)cc2)ccc1O (stereo unspecified)	5.7	/	/	-12.1	-10.6	3.4*
Cc1nnc(C)n1/N=C/c1ccccc1	0.8	/	-0.3	0.9	-8.1	0.5
C/C(=N\NC(=O)C(C)Sc1ccccc1)c1ccc([N+](=O)[O-])cc1 (stereo unspecified)	/	-15.2	/	/	/	/
O=C(Nc1nnc([C@H]2C[C@H](O)[C@@H](CO)O2)s1)c1ccccc1F	/	-4.6	/	/	/	/
O=S(=O)(Nc1ccc(-c2nc3cccnc3s2)cc1)c1ccccc1F	+	0.2	/	/	-13.7	-1.3
O=C1OCc2cccc([N+](=O)[O-])c21	0.1	/	-12.1	0.6	-2.1	0.9
CCOc1ccc(NC(=O)CN(C)C(=O)c2cc([N+](=O)[O-])ccc2Sc2ccccc2)cc1OCC	/	28.7	/	/	/	/
O=C(CSc1nc(Nc2ccccc2)nc(N2CCOCC2)n1)N1CCc2ccccc21	0.4	/	0.5	-1.8	6.1	-0.2
O=C(CCn1c(=S)oc2ccccc21)NC1CCCCC1	19.0	-5.7	/	/	-8.1	-0.4
CC(=O)Cc1nsc(Nc2ccc(C)cc2)n1	20.3	-7.8	7.2	-1.1	37.9*	-0.1
CCCCCOCC1CC(C/C(C)=N/Nc2nc(-c3ccccc3)cs2)C(=O)O1 (stereo unspecified)	2.4	-0.9	62.3*	-0.7	2.2	0.5
CC(C)CN(C(=O)c1cc(Cl)nc2ccccc12)C1CCS(=O)(=O)C1 (stereo unspecified)	/	-4.9	/	/	/	/
COc1cc(/C=C2/SC(=Nc3ccc(O)cc3)NC2=O)ccc1O	45.7	58.7*	-227.1	/	-11.8	0.3
CCC(C)(C)c1ccc(OCCCC[n+]2ccccc2)c(C(C)(C)CC)c1	12.1	52.1*	7.8	-6.4	-14.9	0.9
Cn1cccc1/C=C1\SC(=S)N(NC(=O)c2ccccc2O)C1=O	14.0	3.2	/	/	-6.8	1.1
